Shown are actives, neighbours in structure and some others; about 7.6% of the full set was active somewhere.
M1 antagonist = M1 muscarinic receptor (rat) antagonism. B-score at 10 µM. CHO-M1 cells, Fluo-4 calcium, ACh EC80 antagonist mode; stronger effect = lower value. P08482. AID 628. 3.4% of 64,000 active;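 active = calcium fluorescence response, raw or row-and-column corrected B-score, differing from the plate sample mean either way at a set confidence level, mostly lower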
DAT uptake mod = changed human dopamine transporter uptake under cocaine IC80. LLC-PK1 hDAT cells, [14C]-dopamine uptake with cocaine IC80; actives deviate in either direction. B-score at 10 µM. 1.3% of 110,000 active;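 active = Z score or B-score, a plate-position-corrected score, falls beyond the plate's 99.7% confidence bounds, in either direction; inactive = both scores lie inside the 99.7% bounds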
Target sequence (Q01959 whole entry, looked up): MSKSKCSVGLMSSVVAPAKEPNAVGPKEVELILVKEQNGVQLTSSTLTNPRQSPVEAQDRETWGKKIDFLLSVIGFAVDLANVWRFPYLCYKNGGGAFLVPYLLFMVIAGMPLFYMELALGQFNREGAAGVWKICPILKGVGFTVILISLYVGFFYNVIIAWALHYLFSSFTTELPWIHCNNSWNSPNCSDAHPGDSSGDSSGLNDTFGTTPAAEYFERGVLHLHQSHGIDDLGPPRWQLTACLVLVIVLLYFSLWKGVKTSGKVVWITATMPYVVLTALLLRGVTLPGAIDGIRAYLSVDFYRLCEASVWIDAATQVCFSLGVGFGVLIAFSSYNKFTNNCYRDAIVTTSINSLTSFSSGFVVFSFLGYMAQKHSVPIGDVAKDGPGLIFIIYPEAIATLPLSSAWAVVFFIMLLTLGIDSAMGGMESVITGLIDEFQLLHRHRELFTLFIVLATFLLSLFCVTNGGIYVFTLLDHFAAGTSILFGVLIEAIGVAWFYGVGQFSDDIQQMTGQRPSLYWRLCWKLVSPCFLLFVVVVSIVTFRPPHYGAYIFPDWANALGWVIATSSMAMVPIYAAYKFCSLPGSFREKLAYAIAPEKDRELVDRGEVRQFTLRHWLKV
M1 agonist = agonists of M1 muscarinic receptor | AID 626 | CHO-M1 cells, Fluo-4 calcium fluorescence, agonist mode; stronger effect = higher value | B-score at 10 µM | 3% of 64,000 active;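 active = fluorescence rise, raw or as B-score row- and column-corrected plate score, outside the 99.7% band of its plate's samples, either direction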
Jurkat tox 60K = cytotoxic compounds reducing Jurkat cell viability. Jurkat E6.1 viability, ATP luminescence, 48 h. inhibition, % at 4 µM. 1.2% of 56,000 active. AID 463;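 active = inhibition above the mean inhibition of all tested compounds plus 3 SD, cut at about 28% in these data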
D1 mod = allosteric modulators of human D1 dopamine receptor; AID 641; B-score at 10 µM; P21728; HEK293 D1, CRE-luciferase, dopamine EC30 potentiation; actives deviate in either direction; 5.9% of 58,000 active;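 active = luminescence count or its row- and column-corrected plate score outside the 99.7% band of the plate's sample wells, on either side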
HEK293 NFkB inh = lowers PMA/ionomycin-induced NF-kB signal in HEK293 cells; 0.21% of 62,000 active; inhibition, % at 3 µM; HEK-293 NF-kB luciferase reporter, luminescence;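 active = inhibition above the mean of all tested compounds plus 3 SD, cut at about 40% in these data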
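System – HEK-293 cells with stable firefly luciferase reporter driven by four HIV NF-kB elements · Doses – one dose, 3 µM · Schedule – 1 h compound pre-incubation, 16 h PMA/ionomycin at 37 °C · Technique – luminescence from luciferase substrate reagent · Measure – percent inhibition normalized per plate to DMSO and reference-inhibitor controls · Replicates – tested once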
Hits are given with their value; 0 = inactive; - = no result shown.

SMILES | M1 antagonist | DAT uptake mod | M1 agonist | Jurkat tox 60K | D1 mod | HEK293 NFkB inh
COC(=O)C1=C(C)NC(=O)NC1c1ccccc1 (stereo not drawn) | 0 | 0 | 0 | 0 | - | 0
O=C(Nc1ccc2c(c1)OCCO2)c1cccnc1 | 0 | 0 | 0 | 0 | -3.22 | 0
Cc1ccc(-n2ncc3c(N4CCN(c5ccccc5)CC4)ncnc32)c(C)c1 | 0 | 0 | 0 | - | -4 | -
c1ccc2c(c1)Cc1cc(CN3CCOCC3)ccc1-2 | 0 | 0 | 0 | 0 | 0 | 0
O=c1cc(Nc2ccc3c(c2)OCO3)[nH]c(=O)n1-c1ccc(Br)cc1 | 0 | 0 | 0 | - | -7.65 | 0
Cn1c(NC(=O)c2ccco2)c(-c2ccc(Cl)cc2)c(=O)c2ccccc21 | - | 0 | - | - | - | -
COc1cccc(NC(=O)C2CCCN(S(=O)(=O)c3ccc(-n4cnnn4)cc3)C2)c1 (stereo not drawn) | 0 | 0 | 0 | 0 | -4.12 | 0
c1ccc(CNc2nc3ccccc3n3cnnc23)cc1 | - | 0 | - | - | - | -
COc1cccc(C2CC(C(F)(F)F)n3ncc(C(=O)NCC4CCCO4)c3N2)c1 (stereo not drawn) | 0 | 0 | 0 | 0 | 0 | 0
Nn1c(SCC(=O)NCc2ccccc2)nnc1C1CC1 | 0 | 0 | 0 | 0 | 0 | 0
O=C(CCn1cnc2ccccc2c1=O)Nc1ccc(Cl)c(Cl)c1 | - | 0 | - | - | - | -
O=C(NCc1ccc2c(c1)OCO2)c1ccc(CN2CCc3ccccc3C2)cc1 | - | 0 | - | - | - | -
Cc1nn2cnc3sc4c(c3c2nc1=O)CCCC4 | 0 | 0 | 0 | - | - | -
O=C(O)C1CCCCC1C(=O)NCCc1c[nH]c2ccccc12 (stereo not drawn) | 0 | 0 | 0 | 0 | -5.08 | 0
CCOC(=O)C1=C(C)NC2=C(C(=O)CCC2)C1c1ccsc1 (stereo not drawn) | 0 | 0 | 0 | 0 | 0 | 0
Cc1nc2ccccc2c2oc(C(=O)NCC3COc4ccccc4O3)cc12 (stereo not drawn) | 0 | 0 | 0 | 0 | -3.52 | 0
CCOC(=O)N1CCN(C(=O)c2oc3ccc(S(=O)(=O)N4CCCCC4)cc3c2C)CC1 | 0 | 3 | 0 | 0 | 0 | 0
CCOc1cc(C(=S)N2CCOCC2)ccc1OC | - | 0 | - | - | - | -
O=S(=O)(c1ccccc1C(F)(F)F)N1CCC(n2cnc3ccccc32)CC1 | - | 2.67 | - | - | - | -
COc1ccccc1CCn1c(N)c(C#N)c2nc3ccccc3nc21 | - | 0 | - | - | - | -
CCN1CCN(Cc2ccc3c(c2)Cc2ccccc2-3)CC1 | -3.55 | - | 0 | 0 | 0 | 0
O=S(=O)(CCc1nc2ccccc2o1)c1ccc2ccccc2c1 | - | 0 | - | - | - | -
CCN(C(=O)COC(=O)c1ccc(OCc2c(C)noc2C)cc1)c1ccccc1 | - | 0 | - | - | - | -
CCOC(=O)Cc1csc(NC(=O)CSc2nncn2C)n1 | - | 0 | - | - | - | -
Oc1ccccc1-c1nnc(SCCN2CCOCC2)n1Cc1ccccc1 | 0 | 0 | 0 | 78 | 0 | 0
SMILES | M1 antagonist | DAT uptake mod | M1 agonist | Jurkat tox 60K | D1 mod | HEK293 NFkB inh
CC1(C)Cc2c(sc3c2c(=N)n(Cc2ccco2)c(=O)n3CC(=O)Nc2ccccc2)CO1 | 0 | 0 | 0 | 0 | - | 0
Cc1cc(NC(=O)CSc2nnc(C3CC3)n2C)no1 | 0 | 0 | 0 | 0 | 0 | 0
CSC1=NCCN1C(=O)c1ccco1 | 0 | 0 | 0 | 0 | 0 | 0
Cc1cc(=O)oc2cc(OCC(=O)N3c4ccccc4CC3C)ccc12 (stereo not drawn) | 0 | 0 | 0 | 72 | 0 | 0
CCn1c(SCC(=O)N2CCN(c3cccc(Cl)c3)CC2)nc2ccccc2c1=O | - | 0 | - | - | - | -
Cc1ccc(OCc2nc(-c3ccccn3)no2)c(Br)c1 | 0 | 0 | 0 | 0 | -5.7 | 0
CCCCNCc1cc(OCC)c(OCC(N)=O)cc1Br | - | 0 | - | - | - | -
Cc1ccccc1C(=O)Nc1ccc2c(c1)OCO2 | 0 | 0 | 0 | 0 | -4.3 | 0
N=c1c2c(n(Cc3ccc(Cl)cc3)c3c1CCC3)CCC2 | 0 | -6.7 | 0 | 88.4 | 0 | 0
CCOC(=O)N1CCN(S(=O)(=O)c2ccc3c(c2)CCN3C(=O)C2CC2)CC1 | 0 | 0 | 0 | 0 | 0 | 0
CCn1c(SCC(=O)N2CCN(S(=O)(=O)c3ccccc3)CC2)nnc1-c1cccs1 | 0 | 0 | 0 | 0 | 0 | 0
Cn1c(-c2ccc(F)cc2)cnc1NCc1ccc(F)cc1 | - | 0 | - | - | - | -
CCCCn1cc(SCC(=O)O)c2ccccc21 | 21 | 0 | 0 | 0 | 0 | 0
Cc1cc(NC(=O)CSc2nc3ccccc3c(=O)n2Cc2ccccc2)no1 | 0 | -8.2 | 0 | 0 | 0 | 0
COc1ccc(CCn2c(N)c(S(=O)(=O)c3cccs3)c3nc4ccccc4nc32)cc1OC | 0 | 0 | 0 | - | 0 | 0
CCc1ccc(OCc2nc(-c3ccccn3)no2)c(Br)c1 | 0 | 0 | 0 | 0 | -5 | 0
CC#CCN1C(=O)N[C@@H](c2ccccc2)C(C(=O)OC)=C1C | - | 0 | - | - | - | -
COC(=O)c1sccc1NC(=O)Nc1ccc(Cl)c(Cl)c1 | - | -7.9 | - | - | - | -
O=C(CO/N=C/c1ccccc1)N1c2ccccc2Oc2ccccc21 | - | 0 | - | - | - | -
O=c1/c(=C/c2ccccn2)sc2nc3ccccc3n12 | 0 | - | 0 | 0 | -3.8 | 0
c1ccc2nc(-c3nc4ccccc4[nH]3)ccc2c1 | 0 | 0 | 0 | 0 | -4.78 | 0
Cc1cc(C)nc(N2CCC(C(=O)NCCc3ccc(F)cc3)CC2)n1 | 0 | - | 0 | 0 | 0 | 52
COc1ccc(N(CC(=O)Nc2cc(C)ccc2C)S(=O)(=O)c2c(C)nn(C)c2C)cc1 | 0 | - | 0 | 0 | 0 | 0
Cc1ccnc(N2C(=O)C3C4CC(C(Br)C4Br)C3C2=O)c1 (stereo not drawn) | - | 0 | - | - | - | -
Cc1cc(NC(=O)CSc2nc3ccccc3c(=O)n2C2CCCC2)no1 | 0 | 0 | 0 | 71 | 0 | 0
SMILES | M1 antagonist | DAT uptake mod | M1 agonist | Jurkat tox 60K | D1 mod | HEK293 NFkB inh
COc1cc(C2=NOC(C(=O)NCc3ccc(F)cc3)C2)cc(OC)c1OC (stereo not drawn) | 0 | - | 0 | 96.1 | 0 | 0
Cc1c(-c2c(C#N)c(N)nc3c2CCCCCC3)cnn1C | - | 0 | - | - | - | -
CCCCOc1ncnc2c1[nH]c1ccccc12 | 0 | 0 | 0 | 76.5 | 0 | 0
Nc1nc(-c2cccnc2)nc(N2CCCCC2)n1 | 0 | 0 | 0 | 0 | 0 | 0
O=C(CSc1nc2ccccc2c(=O)n1Cc1ccco1)NCc1ccco1 | 0 | 0 | 0 | 0 | 0 | 0
O=C1NC2(CCCCCC2)Cc2ccccc21 | - | 0 | - | - | - | -
O=C(Nc1ccccc1C(=O)O)c1cccc(F)c1 | - | 0 | - | - | - | -

Screening data deposited in PubChem BioAssay by several laboratories.
